KCNQ1 act – human KCNQ1 channel potentiation or activation; hit rate 0.35% among 310,000; CHO-K1 KCNQ1, thallium flux FluxOR fluorescence; hits give high values; B-score at 10 µM;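 active = fluorescence ratio B-score, a plate-corrected score, at least three library SD, with initial intensity B-score within 5 SD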
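System: Stable KCNQ1 CHO-K1 line | Incubation: 90 min dye loading and 20 min compound exposure, both at room temperature | Measure: Ratio B score | Medium: Assay buffer for compound exposure, DMSO matched across wells | Compound dosing: Single-concentration screen | Probe or stimulus: K+/Tl+ depolarizing stimulus | Measured by: Kinetic FluxOR fluorescence, 10 s baseline plus 110 s post-stimulus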
KCNK3 inh – human KCNK3 channel inhibition, primary screen. CHO-KCNK3 thallium flux, FluxOR fluorescence; hits give low values. B-score at 10 µM. hit rate 0.84% among 340,000. AID 602410;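 active = B-score under library mean minus 4 SD, starting fluorescence ratio at most library mean plus 5 SD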;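 also: more negative B-score means stronger inhibition of thallium flux through KCNK3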
Kir21 block – Kir2.1 (mouse) channel inhibition | P35561 | HEK293-Kir2.1, FluxOR thallium flux fluorescence; hits give low values | B-score at 10 µM | hit rate 0.85% among 310,000 | AID 1672;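 active = fluorescence ratio B-score at or below minus 3 SD of library scores, with starting-brightness B-score within 2 SD, cut at about -4.2 in these data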;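 also: channel flux triggered by added potassium and thallium sulfate stimulus; B-score of peak minus minimum fluorescence over baseline after thallium stimulus; more negative B-score means stronger Kir2.1 block with less thallium influx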
KCNQ1 block – human KCNQ1 channel inhibition. P51787. CHO-K1 KCNQ1, FluxOR thallium flux fluorescence; hits give high values. B-score at 10 µM. hit rate 1.3% among 310,000. AID 2642;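 active = compounds whose thallium flux B-score, printed positive for inhibition, exceeds three library SD while starting fluorescence stays within three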;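 also: channel opened by potassium depolarization with thallium stimulus after 20 min compound exposure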
KCNK9 block – blocks the human KCNK9 two-pore domain potassium channel; B-score at 10 µM; hit rate 1.2% among 310,000; HEK293 KCNK9, FluxOR thallium flux fluorescence; hits give low values;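 active = ratio B-score over 3 SD below the library mean, with starting fluorescence within 5 SD of its mean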;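 also: negative B-score means less thallium flux so channel inhibition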
hERG rescue – hERG (human) protection from proarrhythmic block; CHO-hERG, FluxOR thallium flux, dofetilide IC70 present; activation (rescue from dofetilide block), less the hit threshold, % at 10 µM; hit rate 0.51% among 310,000; Q12809;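 active = activation above the mean of controls blocked by dofetilide plus 5 SD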;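 also: thallium influx through hERG after potassium depolarization seen as dye fluorescence rise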
Target sequence (Q12809 whole entry, looked up): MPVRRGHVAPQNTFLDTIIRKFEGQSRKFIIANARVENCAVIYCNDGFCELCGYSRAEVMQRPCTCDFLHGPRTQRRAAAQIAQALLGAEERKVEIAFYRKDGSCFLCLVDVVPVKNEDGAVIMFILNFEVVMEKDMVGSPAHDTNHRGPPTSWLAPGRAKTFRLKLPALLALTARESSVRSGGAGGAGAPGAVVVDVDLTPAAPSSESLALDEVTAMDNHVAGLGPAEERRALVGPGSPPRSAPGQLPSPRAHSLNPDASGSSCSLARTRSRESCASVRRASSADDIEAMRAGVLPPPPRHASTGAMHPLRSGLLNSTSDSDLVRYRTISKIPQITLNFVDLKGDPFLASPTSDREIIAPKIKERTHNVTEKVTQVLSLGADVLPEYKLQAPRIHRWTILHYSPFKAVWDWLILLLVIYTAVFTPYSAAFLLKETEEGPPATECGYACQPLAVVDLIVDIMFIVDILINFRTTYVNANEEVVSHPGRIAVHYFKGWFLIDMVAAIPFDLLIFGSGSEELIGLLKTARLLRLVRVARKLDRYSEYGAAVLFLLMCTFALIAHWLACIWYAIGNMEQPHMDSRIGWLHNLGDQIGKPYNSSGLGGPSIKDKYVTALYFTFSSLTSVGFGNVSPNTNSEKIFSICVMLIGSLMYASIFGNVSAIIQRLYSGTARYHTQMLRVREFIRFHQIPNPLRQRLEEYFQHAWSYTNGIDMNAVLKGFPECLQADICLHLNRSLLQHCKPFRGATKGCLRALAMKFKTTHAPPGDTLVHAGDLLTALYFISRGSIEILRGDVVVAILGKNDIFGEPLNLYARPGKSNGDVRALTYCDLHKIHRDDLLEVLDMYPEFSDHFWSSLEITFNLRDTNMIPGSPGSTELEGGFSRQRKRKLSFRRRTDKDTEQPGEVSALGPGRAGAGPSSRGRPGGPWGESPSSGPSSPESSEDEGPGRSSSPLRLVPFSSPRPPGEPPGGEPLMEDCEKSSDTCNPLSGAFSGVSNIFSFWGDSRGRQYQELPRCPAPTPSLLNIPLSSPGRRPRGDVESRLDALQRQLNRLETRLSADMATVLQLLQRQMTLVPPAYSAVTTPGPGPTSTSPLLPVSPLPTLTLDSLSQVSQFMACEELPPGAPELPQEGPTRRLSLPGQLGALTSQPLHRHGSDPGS
KCNQ1 block val – reconfirmed blocker of the human KCNQ1 potassium channel. shares compounds with KCNQ1 block. AID 588353. KCNQ1 cell line, FluxOR thallium flux fluorescence. inhibition, % at 10 µM. hit rate 93% among 1,600;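 active = primary screen active, with duplicate mean exceeding buffer control mean plus 3 SD of buffer wells, cut at about 28% in these data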;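 also: 0% = buffer control ratio and 100% = XE991 inhibitor control ratio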
CHO KCNQ1 ctr – KCNQ1 inhibitor counter-screen hit in parental CHO cells; shares compounds with KCNQ1 block; parental CHO-K1, FluxOR thallium flux fluorescence ratio; hits give low values; zero means no signal rise above baseline; fluorescence ratio (Tl flux) at 10 µM; hit rate 21% among 1,600; AID 588366;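 active = mean of duplicate thallium-flux fluorescence ratios in parental host cells more than 5 SD below the buffer control mean, cut at about 0.38 in these data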;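 also: ratio is peak minus minimum fluorescence divided by baseline fluorescence; actives read low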
KCNQ1 APC inh – human KCNQ1 inhibition validated by electrophysiology | shares compounds with KCNQ1 block | KCNQ1-CHO cells, automated patch clamp current | AID 624120 | hit rate 20% among 490 | calls only at 10 µM;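 active = KCNQ1 current drop exceeding 3 SD of negative control wells, seen in both duplicate runs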;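 also: steady state current during a 2 s step from -80 to +40 mV; negative values mean current inhibition and positive values mean potentiation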
KCNQ2 inh – selectivity of KCNQ1 inhibitors: inhibition of rat KCNQ2 channel | shares compounds with KCNQ1 block | KCNQ2 cells, FluxOR thallium flux fluorescence | inhibition, % at 10 µM | hit rate 71% among 1,600 | AID 651746;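 active = mean percent inhibition of the KCNQ2 thallium signal more than 5 SD above the buffer-only control wells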;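 also: KCNQ2 expressed in CHO cells; 0% = buffer control wells and 100% = XE-991 inhibitor control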
KCNQ1 KCNE1 spec – selectivity of KCNQ1 inhibitors: inhibition of human KCNQ1/KCNE1 channel; shares compounds with KCNQ1 block; AID 652147; KCNQ1/KCNE1 cells, FluxOR thallium flux fluorescence; inhibition, % at 10 µM; hit rate 77% among 1,600;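 active = mean percent inhibition of duplicate wells above the buffer-only control mean plus 3 SD of those controls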;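 also: 0% = buffer only wells and 100% = XE-991 inhibitor control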
KCNK3 confirm – confirmation of human KCNK3 two-pore domain potassium channel inhibitors; hit rate 99% among 2,400; CHO-KCNK3 thallium flux, FluxOR fluorescence; 0% buffer, 100% carvedilol maximal block; shares compounds with KCNK3 inh; ratio percent of control, % at 10 µM;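 active = ratio percent of control, averaged over triplicates, above buffer control mean plus 5 SD, cut at about 64% in these data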;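 also: ratio is the fluorescence rise from min to max over baseline after thallium stimulus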
KCNK3 uninduced – KCNK3 inhibitor counter-screen hit in non-induced cells; non-induced KCNK3 parental cells, FluxOR thallium flux; hits give low values; AID 651747; hit rate 40% among 2,400; shares compounds with KCNK3 inh; thallium flux ratio (lower = more inhibition) at 10 µM;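 active = thallium flux ratio, averaged over three wells, more than 5 SD below the buffer control mean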;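 also: host cells are CHO cells without KCNK3 induction; ratio is peak minus trough fluorescence over baseline then normalized to buffer controls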
* marks the source's active call; other numbers are inactive results; i = inactive; nt = not tested or not shown; + = active, no number. Compounds with a hit are over-represented: about 3.8% of the library has one in this group of screens.

SMILES | KCNQ1 act | KCNK3 inh | Kir21 block | KCNQ1 block | KCNK9 block | hERG rescue | KCNQ1 block val | CHO KCNQ1 ctr | KCNQ2 inh | KCNQ1 KCNE1 spec | KCNK3 confirm | KCNK3 uninduced | others
CCOc1ccc(CCNC(=O)c2ccc3c(=O)[nH]c4c(C(=O)NC(C)C)sc(=S)n4c3c2)cc1 | i | -8.97* | 0.86 | 15* | i | -27.1 | 156.5* | 0.329* | 97.0%* | + | 108.3* | i
COc1cccc(-c2nc(NC3CCCC3)c3ccccc3n2)c1O | i | -12.9* | -1.43 | 9* | i | -8.2 | 140.0* | 0.322* | 126.3%* | 98.0%* | 133.3* | i
O=C(CNCc1ccccc1Cl)Nc1ccccc1N1CCCCC1 | i | -8.95* | -0.36 | 7* | i | -35.4 | 96.0* | 0.404 | 115.0%* | 109.0%* | 113.7* | 0.151* | KCNQ1 APC inh=+
Cc1cc(N2CCCCCC2)n2nc(C)c(-c3ccccc3)c2n1 | i | i | 0.2 | i | i | -2.5 | nt | nt | nt | nt | nt | nt
O=C(O)c1ccccc1-c1nc2ccccc2[nH]1 | i | i | -0.05 | i | i | -2.9 | nt | nt | nt | nt | nt | nt
Cc1cc(OCC(=O)Nc2ccccc2N2CCCC2)ccc1C(C)C | i | -9* | -0.92 | 9* | i | -12.9 | 72.5* | 0.511 | 82.3%* | 99.5%* | 111.7* | i
C=CCn1c(=O)c2ccccc2n2c(SCC(=O)NCC)nnc12 | i | i | -0.57 | i | i | -5.3 | nt | nt | nt | nt | nt | nt
O=C(CSc1nccc(-c2cccs2)n1)Nc1cccc(Cl)c1 | i | i | -0.62 | i | i | -5.4 | nt | nt | nt | nt | nt | nt
COc1ccccc1NC(=O)c1cc2cc(Br)ccc2cc1O | i | -8.76* | 1.74 | 9* | i | -22.3 | 126.0* | 0.445 | 97.0%* | 107.0%* | 135.0* | 0.105* | KCNQ1 APC inh=i
C#CCOCCOCCOCCNc1nc(N2CCN(C(=O)[C@H](CC(N)=O)n3cc(C(N)[C@H](C)CC)nn3)CC2)nc(N2CCN(C(=O)[C@H](CC(N)=O)n3cc(C(N)[C@@H](C)CC)nn3)CC2)n1 (some centres not stated) | nt | i | nt | nt | nt | nt | nt | nt | nt | nt | nt | nt
FC(F)Sc1ccc(NC(=S)NC2CCCCC2)cc1 | i | -10.3* | 0.78 | 10* | i | -20.1 | 77.5* | 0.531 | i | 36.0%* | 104.0* | i
CCOC(=O)c1c(NC(=O)C(C)OC(=O)c2ccc(NC(=O)CC#N)cc2)sc2c1CCCC2 (configuration not stated) | i | -9.11* | 0.68 | 8* | i | -11.7 | 104.5* | 0.443 | 90.7%* | 187.0%* | 87.3* | 0.143* | KCNQ1 APC inh=i
CC(C)NC(=O)c1sc(=S)n2c1[nH]c(=O)c1ccc(C(=O)NCCc3ccc(Cl)cc3)cc12 | i | -18.3* | 3.7 | 16* | i | -9.9 | 102.5* | 0.347* | 80.7%* | 174.0%* | 93.3* | i
Cc1cccc(-c2noc(CN(C(=O)/C=C/c3ccccc3Cl)C(C)C)n2)c1 | i | i | 0.07 | i | i | -10.4 | nt | nt | nt | nt | nt | nt
CC(CC(=O)Nc1cccc(S(=O)(=O)N2CCCCC2)c1)c1ccccc1 (configuration not stated) | nt | i | nt | nt | nt | nt | nt | nt | nt | nt | nt | nt

Assay outcomes (PubChem)
